# In ChEMBL document CHEMBL1125425, “Synthesis and muscarinic activities of quinuclidin-3-yltriazole and -tetrazole derivatives” (J Med Chem, 1992):
# Key:
# [1] = target: Muscarinic acetylcholine receptor; assay: Compound was tested in vitro for its binding affinity to muscarinic acetylcholine receptor from rat cortical homogenates using [3H]OXO-M as radioligand
# Outline: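 Hooded Lister rat cerebral cortex washed membranes in 50 mM Tris pH 7.7 plus 2 mM MgCl2; 2 nM [3H]oxotremorine-M; nonspecific binding with 10 μM oxotremorine; 37 °C for 30 min; filtration on filters presoaked in 0.05% polyethylenimine, scintillation counting. IC50 is the geometric mean of at least two separate experiments, seven concentrations each.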
# [2] = target: Muscarinic acetylcholine receptor (Rattus norvegicus) (UniProt P08482+P08483+P08485+P08911+P10980); assay: Ratio of IC50(QNB) to IC50(OXO-M) was determined; assay type: protein assay
# [3] = target: Muscarinic acetylcholine receptor; assay: Compound was tested in vitro for its binding affinity to muscarinic acetylcholine receptor from rat cortical homogenates using [3H]QNB as radioligand
# [4] = target: Muscarinic acetylcholine receptor; assay: In vitro inhibition of [3H]OXO-M binding to Muscarinic receptor from rat cortical homogenates
# [5] = target: Muscarinic acetylcholine receptor; assay: In vitro inhibition of [3H]QNB binding to Muscarinic receptor from rat cortical homogenates
SMILES,IC50 [1] [µM],Ratio [2],IC50 [3] [µM],IC50 [4] [µM],IC50 [5] [µM]
c1ncn(C2CN3CCC2CC3)n1 (centres undefined),0.43,65,28,,
Cc1nnn(C2CN3CCC2CC3)n1 (centres undefined),0.03,92,2.8,,
Cn1ncc(C2CN3CCC2CC3)n1 (centres undefined),,,,0.048,4.5
Cn1nnc(C2CN3CCC2CC3)n1 (centres undefined),,,,0.14,5.1
Cn1cnc(C2CN3CCC2CC3)n1 (centres undefined),,,,3.4,30
Cn1nnnc1C1CN2CCC1CC2 (centres undefined),,,,6.5,60
O=C1CCCN1CC#CCN1CCCC1 [OXOTREMORINE],,,,0.017,3.3
Cc1cnn(C2CN3CCC2CC3)n1 (centres undefined),,,,0.17,1.6
Cc1cnnn1C1CN2CCC1CC2 (centres undefined),6.7,4.9,33,,
Cn1cc(C2CN3CCC2CC3)nn1 (centres undefined),,,,4.6,53
c1nncn1C1CN2CCC1CC2 (centres undefined),,,,40,165
c1nnnn1C1CN2CCC1CC2 (centres undefined),2.3,49,115,,
Cc1cn(C2CN3CCC2CC3)nn1 (centres undefined),,,,5,20
Cc1ncn(C2CN3CCC2CC3)n1 (centres undefined),,,,0.075,4.5
c1nnn(C2CN3CCC2CC3)n1 (centres undefined),,,,0.24,16
Cn1nncc1C1CN2CCC1CC2 (centres undefined),,,,0.93,29
C[N+](C)(C)CC#CCN1CCCC1=O.[I-] [OXOTREMORINE METHIODIDE],0.013,1820,23,,
